Laboratory results reported in PubChem BioAssay AID504535 (Broad Institute, 2011).
Values joined by “and” are separate entries in the source; they are usually repeats but may differ in a detail not shown here. Equal values may be shown once. Inconclusive results are not listed. Active and inactive are the calls of the source.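 Rule for the calls: active = luminescence drop with fitted half-effect dose at most ten times the top tested dose, in every repeat; inconclusive = repeats disagree, flat moderate inhibition, or unreliable curve fit; inactive = every repeat flat, too weak, or signal rising.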

What was measured:
[1] = tested on: HMLE_shECad viability, CellTiter-Glo luminescence, 72 h; assay: killing of E-cadherin-knockdown HMLE cells – cell-based, CellTiter-Glo luminescence, primary HTS retest, dry powder, set 5, dose response (AID 504535)
In short: (§1)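 System: HMLE_shECad model of breast cancer stem cells | Amount: 2000 cells per well | Buffer or medium: Serum-free CSC medium | Dosing: 100 nL pinned compound | Schedule: About 72 h compound exposure at 37 °C, 5% CO2 | Detection: CellTiter-Glo ATP luminescence, reagent diluted 1:3 in PBS | Read-out basis: Cell viability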

[2] = as above; conditions: HMLE_shECad viability, CellTiter-Glo luminescence, 72 h
In short: as §1

Structure (SMILES) | AC50 [1] | activity change, negative = inhibition ([2]; at 19.5 µM (top of the series)) | further results
Cc1csc(NC(=O)c2ccc(COC3CCCCC3)o2)n1 | 17 µM | – | –
Cc1csc(NCc2ccc(COc3ccccc3)o2)n1 | – | -11.4% (inactive) | –
O=C(Nc1nc(C(F)(F)F)cs1)c1ccc(COc2ccccc2)o1 | 13.2 µM | – | –
Cc1cccc(OCc2ccc(C(=O)Nc3nc(C)cs3)o2)c1 | 0.259 µM and 0.332 µM | – | –
Cc1ccc(OCc2ccc(C(=O)Nc3nc(C)cs3)o2)cc1 | 2.51 µM | – | –
Cc1csc(NC(=O)c2ccc(COc3cccc(S(C)(=O)=O)c3)o2)n1 | – | -13.6% (inactive) | –
COCc1ccc(C(=O)Nc2nc(C)cs2)o1 | – | 1.05% (inactive) | –
O=C(Nc1nncs1)c1ccc(COc2ccccc2)o1 | – | -7.89% (inactive) | –
Cn1c(C(=O)NC2=NCCS2)cc2ccccc21 | – | -9.82% (inactive) | –
N#Cc1ccc(/C=C/C(=O)NC2=NCCS2)cc1 | 29.2 µM | – | –
CC(C)c1ccc(/C=C/C(=O)NC2=NCCS2)cc1 | 2.97 µM | – | –
Cc1ccc2cc(C(=O)NC3=NCCS3)n(C)c2c1 | – | – | activity change, negative = inhibition ([2]; at 30 µM (top of the series)): -12.6% (inactive)
COc1cccc(OCc2ccc(C(=O)Nc3nc(C)cs3)o2)c1 | 0.348 µM | – | –
CC(C)c1ccc(/C=C/C(=O)Nc2cncs2)cc1 | 11.4 µM | – | –
C/C(=C\C(=O)NC1=NCCS1)c1ccc(CC(C)C)cc1 | – | 3.46% (inactive) | –
CNC(=O)c1csc(NC(=O)c2ccc(COc3ccccc3)o2)n1 | – | -8.68% (inactive) | –
Cc1csc(NC(=O)c2ccc(CCc3ccccc3)o2)n1 | 0.895 µM | – | –
Cc1csc(NC(=O)c2ccc(CNc3ccccc3)o2)n1 | 0.676 µM | – | –
CC(C)NC(=O)c1ccc(COc2ccccc2)o1 | – | -14.2% (inactive) | –
Cc1cc(Br)ccc1OCC(=O)N/N=C/c1ccc[nH]1 | 3.76 µM | – | –
CC(C)Cc1ccc(/C=C/C(=O)NC2=NCCS2)cc1 | 0.57 µM | – | –
CC(C)c1ccc(/C=C/C(=O)N(C)C2=NCCS2)cc1 | 21.2 µM | – | –
Cc1csc(NC(=O)c2ccc(COc3ccccn3)o2)n1 | 17.8 µM | – | –
Cc1cc(C)c(OCC(=O)N/N=C/c2ccc[nH]2)c(C)c1 | 9.43 µM | – | –
C/C(=C\C(=O)NC1=NCCS1)c1ccc(C)cc1 | – | -1.94% (inactive) | –
O=C(COc1c(Cl)cc(Cl)cc1Cl)N/N=C/c1ccc[nH]1 | 1.44 µM | – | –
N#Cc1csc(NC(=O)c2ccc(COc3ccccc3)o2)n1 | 18.1 µM | – | –
Cc1csc(NC(=O)c2ccc(COCc3ccccc3)o2)n1 | 6.04 µM | – | –
CCc1ccc(/C=C/C(=O)NC2=NCCS2)cc1 | 1.67 µM | – | –
CCN(CC)C(=O)c1ccc(COc2ccccc2)o1 | – | 8.61% (inactive) | –
